From ChEMBL document CHEMBL5649170, “Sustained microglial depletion with CSF1R inhibitor impairs parenchymal plaque development in an Alzheimer's disease model” (Nat Commun, 2019)

How the values were obtained:
[1] = target: ALK tyrosine kinase receptor (Homo sapiens, UniProt Q9UM73); assay: Inhibition of ALK (unknown origin)
[2] = target: Fibroblast growth factor receptor 3 (Homo sapiens, UniProt P22607); assay: Inhibition of FGFR3 (unknown origin)
[3] = target: Mitogen-activated protein kinase 1 (Homo sapiens, UniProt P28482); assay: Inhibition of MAPK1 (unknown origin)
[4] = target: Maternal embryonic leucine zipper kinase (Homo sapiens, UniProt Q14680); assay: Inhibition of MELK (unknown origin)
[5] = target: Serine/threonine-protein kinase PAK 4 (Homo sapiens, UniProt O96013); assay: Inhibition of PAK4 (unknown origin)
[6] = target: Protein kinase C zeta type (Homo sapiens, UniProt Q05513); assay: Inhibition of PRKCZ (unknown origin)
[7] = target: Rho-associated protein kinase 1 (Homo sapiens, UniProt Q13464); assay: Inhibition of ROCK1 (unknown origin)
[8] = target: Tyrosine-protein kinase SYK (Homo sapiens, UniProt P43405); assay: Inhibition of SYK (unknown origin)
[9] = Clearance in monkey at 1.35 mg/kg, iv administered as single dose; format: ADME, organism-based, Macaca mulatta; conditions: rhesus monkey, in vivo
Mus musculus [10] = assay: Antialzheimer activity in 5XFAD mouse assessed as number of Iba positive cells per FOV in microglia at 1200 ppm administered as rodent chow for 3 days by DAPI staining based immunolabeling analysis (reference value: 119 to 154); format: functional; conditions: route po, time 3 day
[11] = Toxicity in wildtype mouse assessed as time in platform zone at 1200 ppm administered as rodent chow for 10 to 24 weeks by Morris water maze test (reference value: 0 to 2.7 sec); conditions: in vivo, po, time 10-24 weeks
[12] = Toxicity in wildtype mouse assessed as distance traveled at 1200 ppm administered as rodent chow for 10 to 24 weeks by Open field test (reference value: 13.381 to 26.996 meter); conditions: in vivo, po, time 10-24 weeks
Mus musculus [13] = assay: Antialzheimer activity in 5XFAD mouse assessed as amyloidbeta42 level in detergent insoluble cortex fraction measured per microgram protein at 1200 ppm administered as rodent chow starting from 1.5 months and measured after 4 months by ELISA (reference value: 184693 to 3485624 pg); format: functional; conditions: route po, time 2.5 months, 1825 h
Procedure, shortened: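 PLX5622 at 1200 ppm in chow given to 5xFAD mice from 1.5 months to 4 or 7 months of age; cortex and thalamus homogenized in TPER (detergent-soluble), pellets re-homogenized in 70% formic acid and spun 100,000 g, 1 h, 4 °C (insoluble); protein by Bradford/Lowry; Aβ species measured by Meso Scale electrochemiluminescence immunoassay, normalized to protein; n = 7–8 per group at 7 months.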

[14] = target: T1, Macrophage colony-stimulating factor 1 receptor (Mus musculus) (UniProt P09581); assay: In vivo inhibition of CSF1R in wildtype mouse assessed as microglial elimination in cortex at 1200 ppm administered as rodent chow for 10 weeks by […] based confocal microscopic analysis relative to control; format: functional; design: scale not given: the % may be the effect or the level left; conditions: route po
T1 sequence (whole entry): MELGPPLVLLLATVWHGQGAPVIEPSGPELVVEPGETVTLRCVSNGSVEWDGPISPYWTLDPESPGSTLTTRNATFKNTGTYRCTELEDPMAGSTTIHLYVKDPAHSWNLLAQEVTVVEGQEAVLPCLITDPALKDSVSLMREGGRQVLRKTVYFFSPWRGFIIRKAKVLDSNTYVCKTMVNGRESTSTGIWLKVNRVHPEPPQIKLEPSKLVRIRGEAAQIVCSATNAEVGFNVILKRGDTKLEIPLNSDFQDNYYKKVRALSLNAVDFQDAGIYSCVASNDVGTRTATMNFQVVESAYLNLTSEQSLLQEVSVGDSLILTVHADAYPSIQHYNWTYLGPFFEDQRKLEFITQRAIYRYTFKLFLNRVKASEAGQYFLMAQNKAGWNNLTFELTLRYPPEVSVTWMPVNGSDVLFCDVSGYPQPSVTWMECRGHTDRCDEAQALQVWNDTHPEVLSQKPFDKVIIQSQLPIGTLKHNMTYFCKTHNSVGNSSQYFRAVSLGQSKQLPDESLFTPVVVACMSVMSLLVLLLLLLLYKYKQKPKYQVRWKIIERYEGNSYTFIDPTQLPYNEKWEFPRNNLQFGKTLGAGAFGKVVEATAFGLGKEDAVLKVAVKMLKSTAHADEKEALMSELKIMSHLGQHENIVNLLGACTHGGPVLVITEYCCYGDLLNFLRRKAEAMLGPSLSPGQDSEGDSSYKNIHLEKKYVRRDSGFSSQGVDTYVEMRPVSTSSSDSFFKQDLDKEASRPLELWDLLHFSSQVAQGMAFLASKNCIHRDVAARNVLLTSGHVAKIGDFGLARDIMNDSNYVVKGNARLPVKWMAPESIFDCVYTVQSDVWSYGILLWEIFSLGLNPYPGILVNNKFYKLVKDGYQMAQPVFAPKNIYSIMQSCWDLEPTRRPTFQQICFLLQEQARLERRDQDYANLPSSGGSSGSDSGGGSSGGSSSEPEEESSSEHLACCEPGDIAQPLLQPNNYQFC

Mus musculus [15] = assay: Antialzheimer activity in 5XFAD mouse assessed as iron reactivity by measuring hemosiderin intensity of prussian blue staining in thalamus at 1200 ppm administered as rodent chow starting from 1.5 months and measured after 7 months by confocal microscopic analysis (reference value: 0.39 to 3.131 a.u.); format: functional; conditions: route po, time 5.5 months, 4015 h
Procedure, shortened: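 Wild-type or 5xFAD mice fed PLX5622 (1200 ppm) in AIN-76A chow from 1.5 months of age, examined in 4- and 7-month-old cohorts. Brain sections stained with a Prussian blue kit per kit instructions to detect iron deposits (microbleeds).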

[16] = target: T1, Macrophage colony-stimulating factor 1 receptor (Mus musculus); assay: In vivo inhibition of CSF1R in wildtype mouse assessed as number of Iba1 positive cells per FOV in subiculum at 1200 ppm administered as rodent chow starting from 1.5 months and measured after 7 months by immunolabeling based confocal microscopic analysis (reference value: 482 to 1085); format: functional; conditions: route po, time 5.5 months
[17] = Effect on Cx3cr1 gene expression in 5XFAD mouse thalamus at 1200 ppm administered as rodent chow starting from 1.5 months and measured after 7 months by RNA-Seq analysis (reference value: 15.006 to 17.756 RPKM); format: functional; conditions: route po, time 5.5 months, 4015 h
[18] = Effect on ccl6 gene expression in wild type mouse cortex at 1200 ppm administered as rodent chow starting from 1.5 months and measured after 7 months by RNA-Seq analysis (reference value: 0.280 to 1.162 RPKM); format: functional; conditions: route po, time 5.5 months, 4015 h
Mus musculus [19] = assay: Antialzheimer activity in 5XFAD mouse assessed as number of This-S positive cells per FOV in […] cortex at 1200 ppm administered as rodent chow starting from 1.5 months to 4 months followed by compound removal and measured after 1 months by immunolabelling based confocal microscopic analysis (reference value: 63 to 124); format: functional; conditions: route po, time 2.5 months, 1825 h
Procedure, shortened: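 For the repopulation paradigm, 5xFAD mice ate 1200 ppm PLX5622 chow from 1.5 to 4 months of age. Inhibitor chow was then withdrawn, and brains were examined one month later. Sections were stained with Thio-S and immunolabeled for IBA1, then analysed by confocal microscopy in cortical regions.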

[20] = target: T1, Macrophage colony-stimulating factor 1 receptor (Mus musculus); assay: In vivo inhibition of CSF1R in wildtype mouse assessed as number of GFAP positive cells per FOV at 1200 ppm administered as rodent chow starting from 1.5 months to 4 months followed by compound removal and measured after 1 month by immunolabeling based confocal microscopic analysis (reference value: 1 to 7); format: functional; conditions: route po, time 2.5 months

Chain of Serine/threonine-protein kinase PAK 4 (O96013 whole entry): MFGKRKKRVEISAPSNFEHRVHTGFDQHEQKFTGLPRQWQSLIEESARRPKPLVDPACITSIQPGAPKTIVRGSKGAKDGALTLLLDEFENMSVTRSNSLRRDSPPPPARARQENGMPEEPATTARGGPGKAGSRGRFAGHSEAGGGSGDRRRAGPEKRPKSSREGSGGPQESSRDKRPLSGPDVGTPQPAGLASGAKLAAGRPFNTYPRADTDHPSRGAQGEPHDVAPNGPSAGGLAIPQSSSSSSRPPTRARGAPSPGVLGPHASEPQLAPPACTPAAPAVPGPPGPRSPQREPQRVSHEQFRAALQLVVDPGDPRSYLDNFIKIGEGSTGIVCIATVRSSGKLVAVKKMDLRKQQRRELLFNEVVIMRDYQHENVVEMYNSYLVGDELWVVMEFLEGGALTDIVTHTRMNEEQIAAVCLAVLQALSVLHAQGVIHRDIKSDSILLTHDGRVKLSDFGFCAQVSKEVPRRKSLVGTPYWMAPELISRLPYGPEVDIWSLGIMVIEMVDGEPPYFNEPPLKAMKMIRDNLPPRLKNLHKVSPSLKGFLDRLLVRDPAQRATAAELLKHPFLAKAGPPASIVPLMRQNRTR
Chain of ALK tyrosine kinase receptor (Q9UM73 whole entry): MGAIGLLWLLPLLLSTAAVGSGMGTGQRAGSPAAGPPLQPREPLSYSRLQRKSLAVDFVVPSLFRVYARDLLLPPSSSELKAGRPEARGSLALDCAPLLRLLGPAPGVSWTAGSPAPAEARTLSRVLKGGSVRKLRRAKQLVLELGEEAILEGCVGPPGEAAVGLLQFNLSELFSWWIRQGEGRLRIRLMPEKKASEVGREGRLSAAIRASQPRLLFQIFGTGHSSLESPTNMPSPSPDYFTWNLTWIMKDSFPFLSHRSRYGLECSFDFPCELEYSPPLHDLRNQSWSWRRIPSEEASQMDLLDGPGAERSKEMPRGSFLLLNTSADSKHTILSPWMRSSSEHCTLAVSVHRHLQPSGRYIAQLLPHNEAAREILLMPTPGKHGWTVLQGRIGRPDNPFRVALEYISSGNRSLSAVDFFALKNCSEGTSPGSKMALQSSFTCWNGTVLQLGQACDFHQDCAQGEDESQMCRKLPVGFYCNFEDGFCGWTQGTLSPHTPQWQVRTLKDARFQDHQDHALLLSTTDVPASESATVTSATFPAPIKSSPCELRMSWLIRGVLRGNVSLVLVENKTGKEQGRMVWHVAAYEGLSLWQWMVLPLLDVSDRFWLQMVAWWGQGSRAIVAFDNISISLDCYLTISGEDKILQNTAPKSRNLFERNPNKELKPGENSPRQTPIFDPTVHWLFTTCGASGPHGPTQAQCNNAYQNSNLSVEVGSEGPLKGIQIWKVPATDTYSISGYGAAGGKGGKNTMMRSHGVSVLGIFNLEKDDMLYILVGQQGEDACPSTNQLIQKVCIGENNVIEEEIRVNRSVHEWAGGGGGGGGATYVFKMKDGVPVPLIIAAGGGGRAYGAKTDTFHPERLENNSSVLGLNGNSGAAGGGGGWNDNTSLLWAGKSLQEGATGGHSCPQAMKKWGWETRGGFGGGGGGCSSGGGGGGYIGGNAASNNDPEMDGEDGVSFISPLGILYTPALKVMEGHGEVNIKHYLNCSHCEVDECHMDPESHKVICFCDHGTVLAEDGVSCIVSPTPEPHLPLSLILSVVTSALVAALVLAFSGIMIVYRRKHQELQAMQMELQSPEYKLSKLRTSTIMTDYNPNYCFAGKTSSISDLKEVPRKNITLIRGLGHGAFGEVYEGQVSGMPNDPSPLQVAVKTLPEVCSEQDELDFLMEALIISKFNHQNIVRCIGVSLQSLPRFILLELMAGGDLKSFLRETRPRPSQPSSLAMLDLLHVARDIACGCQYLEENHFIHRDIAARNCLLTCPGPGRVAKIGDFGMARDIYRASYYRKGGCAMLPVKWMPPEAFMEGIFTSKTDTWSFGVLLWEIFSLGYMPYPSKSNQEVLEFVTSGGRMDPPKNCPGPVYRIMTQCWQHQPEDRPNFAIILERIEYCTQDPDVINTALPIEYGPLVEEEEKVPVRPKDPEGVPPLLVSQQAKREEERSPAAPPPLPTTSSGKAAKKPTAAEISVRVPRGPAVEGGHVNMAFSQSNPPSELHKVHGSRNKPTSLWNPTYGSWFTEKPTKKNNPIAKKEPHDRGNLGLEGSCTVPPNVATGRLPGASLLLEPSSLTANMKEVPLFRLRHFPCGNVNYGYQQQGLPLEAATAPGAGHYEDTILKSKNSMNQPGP
Chain of Protein kinase C zeta type (Q05513 whole entry): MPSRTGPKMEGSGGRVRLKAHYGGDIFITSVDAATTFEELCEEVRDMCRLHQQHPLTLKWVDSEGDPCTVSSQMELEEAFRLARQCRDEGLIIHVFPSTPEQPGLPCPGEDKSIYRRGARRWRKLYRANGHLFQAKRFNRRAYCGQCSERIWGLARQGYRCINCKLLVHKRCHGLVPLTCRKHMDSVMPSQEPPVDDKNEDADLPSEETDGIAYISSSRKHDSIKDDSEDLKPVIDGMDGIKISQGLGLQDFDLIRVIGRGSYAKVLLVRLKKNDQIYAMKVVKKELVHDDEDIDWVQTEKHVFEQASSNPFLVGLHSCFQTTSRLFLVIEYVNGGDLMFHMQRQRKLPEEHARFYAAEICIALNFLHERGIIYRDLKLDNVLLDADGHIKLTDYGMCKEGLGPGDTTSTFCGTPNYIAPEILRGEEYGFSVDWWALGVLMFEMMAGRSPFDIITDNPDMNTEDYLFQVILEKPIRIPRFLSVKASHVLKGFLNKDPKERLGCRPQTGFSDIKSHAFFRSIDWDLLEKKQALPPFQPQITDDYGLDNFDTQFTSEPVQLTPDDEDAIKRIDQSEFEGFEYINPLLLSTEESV
Chain of Rho-associated protein kinase 1 (Q13464 whole entry): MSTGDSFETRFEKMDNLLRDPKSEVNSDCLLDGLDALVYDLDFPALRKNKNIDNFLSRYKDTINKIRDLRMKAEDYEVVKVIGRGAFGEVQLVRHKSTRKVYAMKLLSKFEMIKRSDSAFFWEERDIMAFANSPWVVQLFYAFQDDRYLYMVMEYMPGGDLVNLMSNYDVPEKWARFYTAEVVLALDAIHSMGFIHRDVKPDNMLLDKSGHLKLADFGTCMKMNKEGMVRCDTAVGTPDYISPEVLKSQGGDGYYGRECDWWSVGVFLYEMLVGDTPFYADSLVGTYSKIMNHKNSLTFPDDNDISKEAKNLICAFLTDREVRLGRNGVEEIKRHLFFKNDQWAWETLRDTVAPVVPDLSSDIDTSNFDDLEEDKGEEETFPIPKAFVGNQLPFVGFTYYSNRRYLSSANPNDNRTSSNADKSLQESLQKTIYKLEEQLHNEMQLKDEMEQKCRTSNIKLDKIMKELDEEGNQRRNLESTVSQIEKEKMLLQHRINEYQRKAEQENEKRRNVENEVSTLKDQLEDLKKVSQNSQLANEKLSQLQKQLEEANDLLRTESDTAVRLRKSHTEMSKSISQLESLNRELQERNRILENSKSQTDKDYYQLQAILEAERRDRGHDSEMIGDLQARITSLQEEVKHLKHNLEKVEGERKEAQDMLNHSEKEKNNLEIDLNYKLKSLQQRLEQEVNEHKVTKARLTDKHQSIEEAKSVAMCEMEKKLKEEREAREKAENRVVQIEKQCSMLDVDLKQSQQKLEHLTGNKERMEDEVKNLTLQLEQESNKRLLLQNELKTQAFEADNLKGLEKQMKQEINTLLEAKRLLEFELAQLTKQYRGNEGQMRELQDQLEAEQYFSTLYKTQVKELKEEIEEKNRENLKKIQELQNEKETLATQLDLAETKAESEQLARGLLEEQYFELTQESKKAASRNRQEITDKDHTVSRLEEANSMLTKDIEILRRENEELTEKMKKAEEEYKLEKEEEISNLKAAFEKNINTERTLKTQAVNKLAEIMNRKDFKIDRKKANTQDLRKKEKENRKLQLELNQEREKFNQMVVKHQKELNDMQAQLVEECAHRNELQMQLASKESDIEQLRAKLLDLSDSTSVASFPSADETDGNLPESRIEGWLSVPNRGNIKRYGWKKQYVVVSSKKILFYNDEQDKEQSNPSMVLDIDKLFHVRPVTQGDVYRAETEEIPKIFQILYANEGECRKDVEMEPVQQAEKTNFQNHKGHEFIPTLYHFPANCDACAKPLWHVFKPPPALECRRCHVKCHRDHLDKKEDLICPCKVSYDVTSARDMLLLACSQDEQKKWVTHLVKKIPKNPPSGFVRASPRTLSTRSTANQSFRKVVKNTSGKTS
Chain of Mitogen-activated protein kinase 1 (P28482 whole entry): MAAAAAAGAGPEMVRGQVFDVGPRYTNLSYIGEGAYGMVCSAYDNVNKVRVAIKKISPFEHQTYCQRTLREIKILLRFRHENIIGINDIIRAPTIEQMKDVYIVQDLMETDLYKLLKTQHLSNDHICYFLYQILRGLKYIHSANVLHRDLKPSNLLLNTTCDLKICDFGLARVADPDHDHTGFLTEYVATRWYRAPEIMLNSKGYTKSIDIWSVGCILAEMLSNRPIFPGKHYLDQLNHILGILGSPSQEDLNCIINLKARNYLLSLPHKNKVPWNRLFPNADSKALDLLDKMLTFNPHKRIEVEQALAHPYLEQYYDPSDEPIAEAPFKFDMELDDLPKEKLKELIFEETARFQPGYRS

With `COc1ncc(F)cc1CNc1ccc(Cc2c[nH]c3ncc(C)cc23)c(F)n1` [PLX-5622] the IC50 [1] was > 1000 nM, the IC50 [2] was > 1000 nM and the IC50 [3] was > 1000 nM. For the same compound, the IC50 [4] was > 1000 nM, the IC50 [5] was > 1000 nM and the IC50 [6] was > 1000 nM. The IC50 [7] was > 1000 nM, the IC50 [8] was > 1000 nM and the clearance [9] was 11 mL/min/kg. It also gave an Activity (Mus musculus [10]) of 1, a Time [11] of 0.4 s and an Activity [12] of 9.067 m. For the same compound, the Activity (Mus musculus [13]) was 14098.06 pg, the Activity [14] was > 99% and the Flu intensity (Mus musculus [15]) was 0.1 a.u. The Activity [16] was 0, the Activity [17] was 0.179 RPKM and the Activity [18] was 0 RPKM. It also gave an Activity (Mus musculus [19]) of 60 and an Activity [20] of 3.
